≈ marks a conversion by molar mass, not a printed value. Non-standard residues stand in square brackets, D forms with d. Residues, ends and D or L forms follow the SMILES beside them. d(hArg(Et2)) = CCN=C(NCC)NCCCC[C@@H](N)C(=O)O; dPhe(4-Cl) = N[C@H](Cc1ccc(Cl)cc1)C(=O)O; dPhe(4-F) = N[C@H](Cc1ccc(F)cc1)C(=O)O; d2Nal = N[C@H](Cc1ccc2ccccc2c1)C(=O)O
Key:
[1] = species on record: Rattus norvegicus; assay: Evaluated for the release of histamine in rats (based on 10 animals per dose group); assay type: functional, organism-based
[2] = test system: Rattus norvegicus; assay: Evaluated for the anti-ovulatory activity (rats were injected subcutaneously at noon on proestrus); assay type: functional
Outline: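 Female rats with at least two consecutive normal 4-day cycles, confirmed by vaginal lavage cytology, were dosed once s.c. at noon on proestrus in 50% propylene glycol/0.9% saline. On the morning of expected estrus, the oviducts were examined for ovulated eggs, which were counted. The effective dose came from % females ovulating plotted against log dose, usually with ≥3 dose groups (10 rats per group total).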

EC50 [1]	Structure (SMILES)	ED50 [2]
1.5 µg/mL (≈ 1.02 µM)	CC(=O)N[C@H](Cc1ccc2ccccc2c1)C(=O)N[C@H](Cc1ccc(Cl)cc1)C(=O)N[C@H](Cc1cccnc1)C(=O)N[C@@H](CO)C(=O)N[C@@H](CCCN=C(N)N)C(=O)N[C@H](Cc1cccnc1)C(=O)N[C@@H](CC(C)C)C(=O)N[C@@H](CCCCNC1=NCCCN1)C(=O)N1CCC[C@H]1C(=O)N[C@H](C)C(N)=O	0.295 µg
0.64 µg/mL (≈ 0.408 µM)	CCCC/N=C(\N)NCCCC[C@H](NC(=O)[C@H](CC(C)C)NC(=O)[C@@H](CCCCN/C(N)=N/CCCC)NC(=O)[C@H](Cc1ccc(O)cc1)NC(=O)[C@H](CO)NC(=O)[C@@H](Cc1cccnc1)NC(=O)[C@@H](Cc1ccc(Cl)cc1)NC(=O)[C@@H](Cc1ccc2ccccc2c1)NC(C)=O)C(=O)N1CCC[C@H]1C(=O)N[C@H](C)C(N)=O	~0.9 µg
0.51 µg/mL (≈ 0.355 µM)	CC(=O)N[C@H](Cc1ccc2ccccc2c1)C(=O)N[C@H](Cc1ccc(F)cc1)C(=O)N[C@H](Cc1c[nH]c2ccccc12)C(=O)N[C@@H](CO)C(=O)N[C@@H](Cc1ccc(O)cc1)C(=O)N[C@H](CCCN=C(N)N)C(=O)N[C@@H](CC(C)C)C(=O)N[C@@H](CCCN=C(N)N)C(=O)N1CCC[C@H]1C(=O)NCC(N)=O (Ac-[d2Nal][dPhe(4-F)][dW]SY[dR]LRPG-NH2)	2.4 µg
< 0.01 µg/mL	CC/N=C(\NCC)NCCCC[C@@H](NC(=O)[C@H](Cc1ccc(O)cc1)NC(=O)[C@H](CO)NC(=O)[C@@H](Cc1cccnc1)NC(=O)[C@@H](Cc1ccc(Cl)cc1)NC(=O)[C@@H](Cc1ccc2ccccc2c1)NC(C)=O)C(=O)N[C@@H](Cc1ccccc1)C(=O)N[C@@H](CCCN=C(N)N)C(=O)N1CCC[C@H]1C(=O)N[C@H](C)C(N)=O	0.5 µg
15.7 µg/mL (≈ 10.5 µM)	CCCC/N=C(\N)NCCCC[C@H](NC(=O)[C@H](CC(C)C)NC(=O)[C@@H](Cc1cccnc1)NC(=O)[C@H](Cc1ccc(O)cc1)NC(=O)[C@H](CO)NC(=O)[C@@H](Cc1cccnc1)NC(=O)[C@@H](Cc1ccc(Cl)cc1)NC(=O)[C@@H](Cc1ccc2ccccc2c1)NC(C)=O)C(=O)N1CCC[C@H]1C(=O)N[C@H](C)C(N)=O	1.2 µg
6.2 µg/mL (≈ 4.27 µM)	CC(=O)N[C@H](Cc1ccc2ccccc2c1)C(=O)N[C@H](Cc1ccc(F)cc1)C(=O)N[C@H](Cc1cccnc1)C(=O)N[C@@H](CO)C(=O)N[C@@H](CCCN=C(N)N)C(=O)N[C@H](Cc1cccnc1)C(=O)N[C@@H](CC(C)C)C(=O)N[C@@H](CCCCNC1=NCCCN1)C(=O)N1CCC[C@H]1C(=O)N[C@H](C)C(N)=O	0.5 µg
196 µg/mL (≈ 131 µM)	CC/N=C(\NCC)NCCCC[C@H](NC(=O)[C@H](CC(C)C)NC(=O)[C@@H](Cc1cccnc1)NC(=O)[C@H](Cc1ccc(O)cc1)NC(=O)[C@H](CO)NC(=O)[C@@H](Cc1cccnc1)NC(=O)[C@@H](Cc1ccc(Cl)cc1)NC(=O)[C@@H](Cc1ccc2ccccc2c1)NC(C)=O)C(=O)N1CCC[C@H]1C(=O)N[C@H](C)C(N)=O	0.6 µg
0.18 µg/mL (≈ 0.117 µM)	CCNC(=NCCCC[C@@H](NC(=O)[C@H](Cc1ccc(O)cc1)NC(=O)[C@H](CO)NC(=O)[C@@H](Cc1c[nH]c2ccccc12)NC(=O)[C@@H](Cc1ccc(Cl)cc1)NC(=O)[C@@H](Cc1ccc2ccccc2c1)NC(C)=O)C(=O)N[C@@H](CC(C)C)C(=O)N[C@@H](CCCN=C(N)N)C(=O)N1CCC[C@H]1C(=O)N[C@H](C)C(N)=O)NCC (Ac-[d2Nal][dPhe(4-Cl)][dW]SY[d(hArg(Et2))]LRP[dA]-NH2)	~0.6 µg
1.6 µg/mL (≈ 1.04 µM)	CC(=O)N[C@H](Cc1ccc2ccccc2c1)C(=O)N[C@H](Cc1ccc(Cl)cc1)C(=O)N[C@H](Cc1cccnc1)C(=O)N[C@@H](CO)C(=O)N[C@@H](CCCN=C(N)N)C(=O)N[C@H](CCC(=O)N[C@@H](C)C(=O)N[C@@H](C)C(=O)O)C(=O)N[C@@H](CC(C)C)C(=O)N[C@@H](CCCN=C(N)N)C(=O)N1CCC[C@H]1C(=O)N[C@H](C)C(N)=O	<1.5 µg
0.95 µg/mL (≈ 0.596 µM)	CC(=O)N[C@H](Cc1ccc2ccccc2c1)C(=O)N[C@H](Cc1ccc(Cl)cc1)C(=O)N[C@H](Cc1cccnc1)C(=O)N[C@@H](CO)C(=O)N[C@@H](CCCN=C(N)N)C(=O)N[C@H](Cc1cccnc1)C(=O)N[C@@H](CC(C)C)C(=O)N[C@@H](CCCCN=C(NCC(F)(F)F)NCC(F)(F)F)C(=O)N1CCC[C@H]1C(=O)N[C@H](C)C(N)=O	0.595 µg
23.6 µg/mL (≈ 15.9 µM)	CC/N=C(\NCC)NCCCC[C@H](NC(=O)[C@H](CC(C)C)NC(=O)[C@@H](Cc1cccnc1)NC(=O)[C@H](CCCN=C(N)N)NC(=O)[C@H](CO)NC(=O)[C@@H](Cc1cccnc1)NC(=O)[C@@H](Cc1ccc(Cl)cc1)NC(=O)[C@@H](Cc1ccc2ccccc2c1)NC(C)=O)C(=O)N1CCC[C@H]1C(=O)N[C@H](C)C(N)=O	0.425 µg

The next lines start with the compound.

Structure (SMILES)	EC50 [1]	ED50 [2]
CC(=O)N[C@H](Cc1ccc2ccccc2c1)C(=O)N[C@H](Cc1ccc(Cl)cc1)C(=O)N[C@H](Cc1c[nH]c2ccccc12)C(=O)N[C@@H](CO)C(=O)N[C@@H](Cc1ccc(O)cc1)C(=O)N[C@H](CCCCNC1=NCCCN1)C(=O)N[C@@H](CC(C)C)C(=O)N[C@@H](CCCCN=C(N)N)C(=O)N1CCC[C@H]1C(=O)N[C@H](C)C(N)=O	0.41 µg/mL (≈ 0.267 µM)	0.56 µg
CCCC/N=C(/N)NCCCC[C@@H](NC(=O)[C@H](Cc1ccc(O)cc1)NC(=O)[C@H](CO)NC(=O)[C@@H](Cc1cccnc1)NC(=O)[C@@H](Cc1ccc(F)cc1)NC(=O)[C@@H](Cc1ccc2ccccc2c1)NC(C)=O)C(=O)N[C@@H](CC(C)C)C(=O)N[C@@H](CCCCN=C(NCC(F)(F)F)NCC(F)(F)F)C(=O)N1CCC[C@H]1C(=O)N[C@H](C)C(N)=O	59 µg/mL (≈ 35.5 µM)	1 µg
CC(=O)N[C@H](Cc1ccc2ccccc2c1)C(=O)N[C@H](Cc1ccc(Cl)cc1)C(=O)N[C@H](Cc1cccnc1)C(=O)N[C@@H](CO)C(=O)N[C@@H](Cc1ccc(O)cc1)C(=O)N[C@H](Cc1cccnc1)C(=O)N[C@@H](CC(C)C)C(=O)N[C@@H](CCCCNC1=NCCCN1)C(=O)N1CCC[C@H]1C(=O)N[C@H](C)C(N)=O	20 µg/mL (≈ 13.5 µM)	0.68 µg
CC(=O)N[C@H](Cc1ccc2ccccc2c1)C(=O)N[C@H](Cc1ccc(Cl)cc1)C(=O)N[C@H](Cc1c[nH]c2ccccc12)C(=O)N[C@@H](CO)C(=O)N[C@@H](CCCN=C(N)N)C(=O)N[C@H](Cc1c[nH]c2ccccc12)C(=O)N[C@@H](CC(C)C)C(=O)N[C@@H](CCCCNC1=NCCCN1)C(=O)N1CCC[C@H]1C(=O)N[C@H](C)C(N)=O	0.81 µg/mL (≈ 0.524 µM)	>2 µg
CC(=O)N[C@H](Cc1ccc2ccccc2c1)C(=O)N[C@H](Cc1ccc(Cl)cc1)C(=O)N[C@H](Cc1cccnc1)C(=O)N[C@@H](CO)C(=O)N[C@@H](Cc1ccc(O)cc1)C(=O)N[C@H](CCCCNC1=NCCCN1)C(=O)N[C@@H](CC(C)C)C(=O)N[C@@H](CCCCNC1=NCCCN1)C(=O)N1CCC[C@H]1C(=O)N[C@H](C)C(N)=O	1.33 µg/mL (≈ 0.865 µM)	~0.6 µg
CC/N=C(\NCC)NCCCC[C@H](NC(=O)[C@H](CC(C)C)NC(=O)[C@@H](Cc1c[nH]c2ccccc12)NC(=O)[C@H](Cc1ccc(O)cc1)NC(=O)[C@H](CO)NC(=O)[C@@H](Cc1c[nH]c2ccccc12)NC(=O)[C@@H](Cc1ccc(Cl)cc1)NC(=O)[C@@H](Cc1ccc2ccccc2c1)NC(C)=O)C(=O)N1CCC[C@H]1C(=O)N[C@H](C)C(N)=O	16 µg/mL (≈ 10.2 µM)	~0.9 µg
CC(=O)N[C@H](Cc1ccc2ccccc2c1)C(=O)N[C@H](Cc1ccc(Cl)cc1)C(=O)N[C@H](Cc1cccnc1)C(=O)N[C@@H](CO)C(=O)N[C@@H](CCCCN=C(NCC(F)(F)F)NCC(F)(F)F)C(=O)N[C@H](Cc1ccc(O)cc1)C(=O)N[C@@H](CC(C)C)C(=O)N[C@@H](CCCCN=C(NCC(F)(F)F)NCC(F)(F)F)C(=O)N1CCC[C@H]1C(=O)N[C@H](C)C(N)=O	53 µg/mL (≈ 29.7 µM)	1.15 µg
CCCC/N=C(\N)NCCCC[C@H](NC(=O)[C@H](CC(C)C)NC(=O)[C@@H](Cc1c[nH]c2ccccc12)NC(=O)[C@H](Cc1ccc(O)cc1)NC(=O)[C@H](CO)NC(=O)[C@@H](Cc1c[nH]c2ccccc12)NC(=O)[C@@H](Cc1ccc(Cl)cc1)NC(=O)[C@@H](Cc1ccc2ccccc2c1)NC(C)=O)C(=O)N1CCC[C@H]1C(=O)N[C@H](C)C(N)=O	1.6 µg/mL (≈ 1.02 µM)	~1.3 µg

From ChEMBL document CHEMBL1125326, “Potent gonadotropin releasing hormone antagonists with low histamine-releasing activity” (J Med Chem, 1992)
